Assay [1] in a line: inhibitors of TNFa-induced NFkB p65 translocation, primary screen, imaging, HUVEC, MLSMR starter and 10KST1 sets (AID 438;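 active = inhibition above 20% together with a positive visual image hit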;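 note: compound added about 3h40 before a 20 min TNFalpha stimulation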;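 for inhibition: signal is the nuclear over cytoplasmic p65 intensity ratio per well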). As to conditions: HUVEC TNFa-induced p65 nuclear translocation; cell count: measured here: nuclei count (cytotoxicity indicator), at 2.08 µM; inhibition: at 2 µM, stronger effect = higher value, 0% TNFa-plus-vehicle, 100% no-TNFa wells.
Assay [2] in a line: inhibitors of mutant huntingtin aggregation, primary screen, imaging, exon1htt(103Q)mCFP cells, high-content imaging (AID 483;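 active = visual image review flags a hit and inhibition of aggregation exceeds 20%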;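 note: compound exposure lasted 3 days before fixation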;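 for nuclei count: percent of the per-plate median nuclei count of sample wells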). To be noted: exon1htt(103Q)mCFP cell line, aggregate imaging, at 2 µM; inhibition of aggregation: stronger effect = higher value; nuclei count: measured here: cell count, toxicity.
Assay [3] in a line: inhibitors of E-selectin induction by TNFa, primary screen, imaging, HUVEC, immunofluorescence, MLSMR starter and 10KST1 sets (AID 487;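 active = visually confirmed hit in the image check and inhibition above 20%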;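 for inhibition: signal is fraction of cell area covered by stained E-selectin grains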;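 for nuclei count: 100% = median nuclei count of all wells on the same plate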). As to conditions: HUVEC TNFalpha-induced E-selectin immunofluorescence imaging, at 2 µM; inhibition: stronger effect = higher value; nuclei count: measured here: cell number, toxicity.
The target of assay [4] is Voltage-gated potassium channel subunit beta-2 (Rattus norvegicus) (UniProt P62483). The experiment in a line: KvBeta enzyme negative modulators, primary screen, biochemical, NADPH fluorescence (AID 622;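 active = fluorescence slope higher than the sample average by over 3 SD, cut at about -0.22 in these data, passing the limit was not always enough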;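 note: slope of raw intensity against log time taken from 70 to 1610 s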). As to conditions: recombinant KvBeta, 4-cyanobenzaldehyde reduction, at 10 µM, stronger effect = higher value.
Voltage-gated potassium channel subunit beta-2 (Rattus norvegicus), sequence (P62483 whole entry, looked up): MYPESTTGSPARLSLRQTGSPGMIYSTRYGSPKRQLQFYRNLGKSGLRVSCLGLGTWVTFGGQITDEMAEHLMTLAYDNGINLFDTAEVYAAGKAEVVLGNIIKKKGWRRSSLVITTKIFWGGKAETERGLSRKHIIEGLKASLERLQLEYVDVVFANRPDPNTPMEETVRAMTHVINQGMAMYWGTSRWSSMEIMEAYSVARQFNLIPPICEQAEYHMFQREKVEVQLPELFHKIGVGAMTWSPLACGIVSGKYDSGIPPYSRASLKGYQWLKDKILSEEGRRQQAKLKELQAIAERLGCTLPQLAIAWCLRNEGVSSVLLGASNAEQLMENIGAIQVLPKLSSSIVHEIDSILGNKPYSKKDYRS
Assay [5] has the same target. The experiment in a line: KvBeta positive modulators, primary screen, biochemical, NADPH fluorescence (AID 623;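 active = NADPH fluorescence slope more negative than the mean of all samples by about 3 SD, 99.7% confidence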;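 note: fluorescence intensity change per second fitted from 20 to 320 s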). To be noted: Recombinant KvBeta, NADPH fluorescence decrease slope, 10 min; at 10 µM; stronger effect = lower value.
Assay [6] concerns the target Muscarinic acetylcholine receptor M4 (Homo sapiens) (UniProt P08173). The experiment in a line: compounds altering M4/GIRK thallium flux, either direction, primary screen, M4 allosteric agonist project, cell-based, HEK293 M4/GIRK, BTC-AM (AID 625;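 active = fluorescence slope after compound addition differing from the mean of all tested samples at 99.7% confidence, mostly higher but some lower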;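 note: thallium influx through GIRK channels coupled to M4 in HEK293 cells with BTC-AM dye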). As to conditions: at 10 µM, actives lie on both sides. The essentials: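 Material – HEK293 cells with M4 receptor and GIRK channels · Buffer or medium – pH 7.3 thallium assay buffer · Doses – one dose, 10 µM final · Timing – cells overnight at 37 °C, BTC-AM loading 1 h, reads 2 min total · Measured by – kinetic fluorescence with BTC-AM dye · Controls – carbachol and DMSO controls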

The nature of assay [7]: inhibitors of Sendai virus-induced IRF3 signaling, primary screen, TLR/RLR signaling modifier project, cell-based, Sendai virus stimulus, luciferase, 10K MLSCN set (AID 602276).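 Note: firefly luciferase from ISG56 promoter only with Renilla not read in this screen; 0% = Sendai virus plus DMSO and 100% = medium plus DMSO without virus.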 As to conditions: HEK293 RL24 IRF3 luciferase reporter, at 10 µM, stronger effect = higher value. A general note: Reporter assays use an easily measured gene product as a stand-in for the process of interest.

Assay [8] can be described thus: inhibitors of poly I:C-induced TLR3 signaling, primary screen, cell-based, poly I:C stimulus, luciferase, 10K MLSCN set (AID 602277;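 active = inhibition of the reporter signal at or above 50%; inactive = inhibition below 50%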). To be noted: HEK293-TLR3 RL24 IRF3 luciferase reporter, at 10 µM, stronger effect = higher value.

The source made the active and inactive calls.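 Rule for the calls, unless noted: active = inhibition at or above 50% at 10 µM; inactive = inhibition below 50%.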

Muscarinic acetylcholine receptor M4 (Homo sapiens), sequence (P08173 whole entry, looked up): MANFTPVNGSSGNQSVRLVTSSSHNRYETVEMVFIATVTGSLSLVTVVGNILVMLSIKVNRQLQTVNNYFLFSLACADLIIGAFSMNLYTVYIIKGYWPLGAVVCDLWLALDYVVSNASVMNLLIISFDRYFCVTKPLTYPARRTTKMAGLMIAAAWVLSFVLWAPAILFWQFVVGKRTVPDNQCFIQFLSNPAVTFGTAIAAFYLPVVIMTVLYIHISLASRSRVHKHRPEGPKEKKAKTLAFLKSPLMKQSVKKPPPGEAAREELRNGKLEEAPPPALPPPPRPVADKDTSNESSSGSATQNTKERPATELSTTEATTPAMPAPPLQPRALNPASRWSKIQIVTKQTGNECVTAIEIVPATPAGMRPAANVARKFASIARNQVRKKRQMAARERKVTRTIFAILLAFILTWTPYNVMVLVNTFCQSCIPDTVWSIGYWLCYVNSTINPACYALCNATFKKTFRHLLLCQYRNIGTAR

Take `Cc1nn(-c2ccc(F)cc2)c2sc(C(=O)OCC(=O)N3CCC(C)CC3)cc12`: in assay [1], the cell count is 359. The inhibition (in general, the change of the read-out against control, counted positive when it falls) in assay [1] is -4.2% (inactive); in assay [3], 0.8% (inactive); in assay [7], -2.34% (inactive); in assay [8] it was -1.01% (inactive). Besides, the inhibition of aggregation in assay [2] was -8.8% (inactive). Also, the nuclei count came to 95.7% in assay [2] and 106% in assay [3]. Moreover, the fluorescence slope in assay [4] is -0.514 (inactive); in assay [6] it was 0.00495 (inactive). In assay [5], the NADPH fluorescence slope was -3.9e-05 (inactive).

Consider `CCSc1nnc(NC(=O)c2ccc(C)o2)s1`, for which the cell count in assay [1] is 603. Besides, the inhibition is -10.7% (inactive) in assay [1], 11.4% (inactive) in assay [3], -41.5% (inactive) in assay [7] and -89% (inactive) in assay [8]. Moreover, the inhibition of aggregation in assay [2] was 21.1% (inactive). The nuclei count in assay [2] and in assay [3] was 96.3% in each case. Moreover, the fluorescence slope in assay [4] was -0.531 (inactive); in assay [6], 0.00557 (inactive). For the same compound, the NADPH fluorescence slope in assay [5] was -4e-05 (inactive).

Turning to `CCCCn1c(SCc2cccnc2)nc2c1c(=O)n(C)c(=O)n2C`, the cell count in assay [1] came out at 502. For the same compound, the inhibition was -7.2% (inactive) in assay [1], -15.9% (inactive) in assay [3], -4.82% (inactive) in assay [7] and 0.323% (inactive) in assay [8]. In addition, the inhibition of aggregation in assay [2] is 27.2% (inactive). The results for the nuclei count in assay [2] and in assay [3] were 90.8% and 198%, respectively. In addition, the fluorescence slope in assay [4] is -0.511 (inactive); in assay [6] it was 0.00468 (inactive). Also, the NADPH fluorescence slope in assay [5] is -3.3e-05 (inactive).

Consider `Cc1ccc(C2N(c3ccc(Cl)c(Cl)c3)C(=O)C3CCCN32)o1` (centres undefined), for which, in assay [1], the cell count was 495. The inhibition was -1.5% (inactive) in assay [1], -11.2% (inactive) in assay [3], 16.9% (inactive) in assay [7] and 18.1% (inactive) in assay [8]. In assay [2], the inhibition of aggregation is 7.9% (inactive). For the same compound, the nuclei count worked out at 98.2% in assay [2] and 97% in assay [3]. The fluorescence slope in assay [4] is -0.561 (inactive); in assay [6] it was 0.0047 (inactive). In assay [5], the NADPH fluorescence slope is -2e-05 (inactive).

As for `Cn1c(SCC(N)=O)nnc1C1CCN(S(=O)(=O)c2ccccc2C(F)(F)F)CC1`, the cell count in assay [1] was found to be 554. The inhibition in assay [1] was -12.3% (inactive); in assay [3], 33.9% (inactive); in assay [7], 10.8% (inactive); in assay [8] it was 19.2% (inactive). The inhibition of aggregation in assay [2] was 4% (inactive). Moreover, the figures for the nuclei count in assay [2] and in assay [3] were 88.2% and 96.6%, respectively. Moreover, the fluorescence slope in assay [4] is -0.214 (inactive); in assay [6] it was 0.00588 (inactive). The NADPH fluorescence slope in assay [5] was -3.4e-05 (inactive).

In the case of `CCOC(=O)c1sc(N2C(=O)C(O)=C(C(=O)c3ccco3)C2c2ccccc2)nc1C` (centres undefined), in assay [1], the cell count amounted to 425. For the same compound, the inhibition in assay [1] was 2.8% (inactive); in assay [3], -43.5% (inactive); in assay [7] it was 6.84% (inactive); in assay [8], -6.96% (inactive). Also, the inhibition of aggregation in assay [2] is 9.3% (inactive). For the same compound, the nuclei count was determined as 102% in assay [2] and 97.4% in assay [3]. Further, the fluorescence slope in assay [4] is -0.37 (inactive); in assay [6], 0.00663 (inactive). In addition, in assay [5], the NADPH fluorescence slope is -5.7e-05 (inactive).

For the compound `CCOC(=O)N1CCN(c2cc(=O)n(-c3ccc(OCC)cc3)c(=O)[nH]2)CC1`, the cell count in assay [1] is 551. The inhibition in assay [1] is -10% (inactive); in assay [3], -26.9% (inactive); in assay [7], 3.3% (inactive); in assay [8], 10.8% (inactive). Besides, the inhibition of aggregation in assay [2] was 9.3% (inactive). The nuclei count is 109% in assay [2] and 112% in assay [3]. Also, the fluorescence slope in assay [4] is -0.431 (inactive); in assay [6], 0.00574 (inactive). For the same compound, in assay [5], the NADPH fluorescence slope was 0.0001 (inactive).

In the case of `CCOc1ccc(C(=O)N(CN2CCCC2=O)c2ccc(C)cc2)cc1`, the cell count in assay [1] stood at 385. The inhibition in assay [1] is -1.4% (inactive); in assay [3], 14.5% (inactive); in assay [7] it was -0.0171% (inactive); in assay [8], -43.9% (inactive). The inhibition of aggregation in assay [2] is -14.5% (inactive). Further, the results for the nuclei count in assay [2] and in assay [3] were 118% and 84%, respectively. In addition, the fluorescence slope in assay [4] was -0.53 (inactive); in assay [6], 0.0056 (inactive). In assay [5], the NADPH fluorescence slope was -5.9e-05 (inactive).

`Cc1ccc(S(=O)(=O)NCCNC(=O)c2ccccc2)cc1`: the cell count in assay [1] came to 212. Also, the inhibition in assay [1] is -4.9% (inactive); in assay [3], -38.2% (inactive); in assay [7] it was 13.4% (inactive); in assay [8] it was 10.4% (inactive). In addition, in assay [2], the inhibition of aggregation was 10.3% (inactive). Also, the results for the nuclei count in assay [2] and in assay [3] were 97.8% and 93.6%, respectively. Moreover, the fluorescence slope in assay [4] was -0.282 (inactive); in assay [6], 0.00552 (inactive). Also, the NADPH fluorescence slope in assay [5] is -4.2e-05 (inactive).

Take `Cc1ccc(NC(=O)c2oc3ccc(S(=O)(=O)N4CCOCC4)cc3c2C)cc1C`: the cell count in assay [1] was determined as 357. The inhibition in assay [1] is -20.4% (inactive); in assay [3], -98.4% (inactive); in assay [7] it was 11% (inactive); in assay [8] it was 13.9% (inactive). In addition, in assay [2], the inhibition of aggregation was -20.5% (inactive). The nuclei count in assay [2] worked out at 109%; in assay [3] it was 133%. Besides, the values for the fluorescence slope in assay [4] and in assay [6] were -0.278 (inactive) and 0.00768 (inactive), respectively. Also, in assay [5], the NADPH fluorescence slope was 2.2e-05 (inactive).

With `COc1ccc2nc(NC(=O)C(NS(=O)(=O)c3cccs3)C(C)C)sc2c1` (centres undefined), the cell count in assay [1] was determined as 365. Further, the inhibition in assay [1] was 0.9% (inactive); in assay [3], -222% (inactive); in assay [7] it was 17.4% (inactive); in assay [8] it was 21% (inactive). Further, in assay [2], the inhibition of aggregation was -16.1% (inactive). Moreover, the results for the nuclei count in assay [2] and in assay [3] were 97.8% and 104%, respectively. The fluorescence slope in assay [4] was -0.532 (inactive); in assay [6], 0.00546 (inactive). In addition, the NADPH fluorescence slope in assay [5] is 1.5e-05 (inactive).

Turning to `Cn1c(=O)[nH]c(=O)c2c1nc(N1CCNCC1)n2Cc1cccc2ccccc12`, the cell count in assay [1] was determined as 387. In addition, the inhibition in assay [1] is 1.1% (inactive); in assay [3], -83.1% (inactive); in assay [7] it was 13.2% (inactive); in assay [8] it was 28.8% (inactive). Further, the inhibition of aggregation in assay [2] was 13.1% (inactive). For the same compound, the nuclei count in assay [2] was 99.6%; in assay [3], 106%. The fluorescence slope was -0.59 (inactive) in assay [4] and 0.00615 (inactive) in assay [6]. Also, the NADPH fluorescence slope in assay [5] was -5.5e-05 (inactive).

On to `c1ccc(Cn2nnnc2C(c2ccccn2)N2CCOCC2)cc1` (centres undefined), for which the cell count in assay [1] amounted to 485. Also, the inhibition in assay [1] was 2.1% (inactive); in assay [3] it was -85.1% (inactive); in assay [7], -6.48% (inactive); in assay [8] it was 2.75% (inactive). Further, in assay [2], the inhibition of aggregation is -13% (inactive). The nuclei count in assay [2] amounted to 81.4%; in assay [3], 116%. Further, the results for the fluorescence slope in assay [4] and in assay [6] were -0.577 (inactive) and 0.00747 (inactive), respectively. Also, the NADPH fluorescence slope in assay [5] was -4.9e-05 (inactive).

As for `CCOc1ccc(NC(=O)CN(C)S(=O)(=O)c2cccs2)cc1`, the cell count in assay [1] was 650. The inhibition in assay [1] was -12% (inactive); in assay [3] it was -22.6% (inactive); in assay [7], -60.5% (inactive); in assay [8] it was -62.8% (inactive). Further, in assay [2], the inhibition of aggregation is -4.9% (inactive). The nuclei count stood at 104% in assay [2] and 113% in assay [3]. For the same compound, the fluorescence slope is -0.587 (inactive) in assay [4] and 0.00617 (inactive) in assay [6]. In assay [5], the NADPH fluorescence slope is -3.3e-05 (inactive).

The values are drawn from PubChem BioAssay.
